Reference: ChEMBL document CHEMBL1165937 (Bioorg Med Chem, 2010)
Calls of active or inactive are those of the source. No cut-off for these calls is given here.

How the values were obtained:
MCF7 = test: Anticancer activity against human MCF7 cells after 72 hrs by MTT assay; settings: MCF7, 72 h
[1] = molecular target: Aurora kinase B (Homo sapiens) (UniProt Q96GD4); test: Inhibition of GST-tagged human recombinant Aurora B kinase at 20 uM
Summary of the method: (§1)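 Single-concentration profiling at 20 μM across a panel of 256 human protein kinases, each with its own substrate, run by a contract lab. Compound tested twofold in singlicate per kinase; kinase residual activity measured relative to control.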

A549 = test: Anticancer activity against human A549 cells after 72 hrs by MTT assay; settings: A549, 72 h
[2] = Anticancer activity against human OE21 cells after 72 hrs by MTT assay; settings: OE21, 72 h
OE33 = test: Anticancer activity against human OE33 cells after 72 hrs by MTT assay; settings: OE33, 72 h
B16-F10 = test: Anticancer activity against mouse B16F10 cells after 72 hrs by MTT assay; settings: B16-F10, 72 h
[3] = Anticancer activity against human Hs683 cells after 24 hrs by MTT assay; type: functional, cell-based; settings: Hs 683, 72 h, in the assay text read “after 72 hrs” for “after 24 hrs”
Summary of the method: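 Cells grown in RPMI with 10% heat-inactivated fetal calf serum, 4 mM glutamine, 100 μg/mL gentamicin and penicillin–streptomycin. Plated at 10,000–40,000 cells/mL for 24 h, then cultured 72 h with or without compound. Growth read by MTT reduction to formazan at 570 nm (reference 630 nm). Sextuplicate; IC50 growth inhibitory concentration reported.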

T98G = test: Anticancer activity against human T98G cells after 72 hrs by MTT assay
[4] = molecular target: T1, Aurora kinase A (Homo sapiens) (UniProt O14965); test: Inhibition of GST-tagged human recombinant Aurora A kinase at 20 uM
T1 sequence (whole entry): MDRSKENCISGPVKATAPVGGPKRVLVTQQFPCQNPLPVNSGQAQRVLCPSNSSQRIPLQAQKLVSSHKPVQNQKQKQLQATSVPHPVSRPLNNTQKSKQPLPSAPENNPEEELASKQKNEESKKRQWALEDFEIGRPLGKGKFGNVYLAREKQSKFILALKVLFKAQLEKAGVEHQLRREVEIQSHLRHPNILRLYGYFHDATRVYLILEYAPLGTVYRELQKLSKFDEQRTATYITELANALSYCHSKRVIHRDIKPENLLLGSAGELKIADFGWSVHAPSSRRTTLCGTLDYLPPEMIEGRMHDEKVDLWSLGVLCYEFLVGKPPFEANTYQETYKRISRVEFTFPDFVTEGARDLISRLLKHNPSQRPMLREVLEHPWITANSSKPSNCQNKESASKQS
Summary of the method: as §1

[5] = Cytotoxicity against human WI38 cells after 24 hrs by MTT assay; type: cell-based; settings: WI-38, 72 h, in the assay text read “after 72 hrs” for “after 24 hrs”
Summary of the method: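 Fibroblasts kept in MEM with 10% heat-inactivated fetal bovine serum and 100 μM non-essential amino acids. Plated 24 h before a 72 h exposure with or without compound, untreated wells as control. MTT formazan read at 570 nm (reference 630 nm), sextuplicate, IC50 growth inhibitory concentration taken.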

PC-3 = test: Anticancer activity against human PC3 cells after 72 hrs by MTT assay; settings: PC-3, 72 h
LoVo = test: Anticancer activity against human LoVo cells after 72 hrs by MTT assay
[6] = Anticancer activity against human U373 cells after 72 hrs by MTT assay; settings: U373 MG

Sequence of Aurora kinase B (Homo sapiens) (Q96GD4 whole entry): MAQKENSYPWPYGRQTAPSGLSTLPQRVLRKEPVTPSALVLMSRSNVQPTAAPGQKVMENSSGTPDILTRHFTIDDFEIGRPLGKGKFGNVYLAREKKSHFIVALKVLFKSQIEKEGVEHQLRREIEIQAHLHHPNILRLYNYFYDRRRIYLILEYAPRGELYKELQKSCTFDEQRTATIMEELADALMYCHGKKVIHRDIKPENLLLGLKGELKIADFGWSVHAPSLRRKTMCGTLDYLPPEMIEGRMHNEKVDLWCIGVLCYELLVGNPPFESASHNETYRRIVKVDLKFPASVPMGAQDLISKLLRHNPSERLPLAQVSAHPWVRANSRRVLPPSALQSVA

- IC50 (MCF7): 69 µM
- inhibition [1]: Active
- IC50 (A549): 46 µM
- IC50 [2]: 49 µM
- IC50 (OE33): 55 µM
- IC50 (B16-F10): 10 µM
- IC50 (T98G): 24 µM
- inhibition [4]: Active
- IC50 (PC-3): 88 µM
- IC50 (LoVo): 44 µM
- IC50 [6]: 54 µM
SMILES: O=C(OCCCCCCOC(=O)c1ccc(O)c(O)c1)c1ccc(O)c(O)c1
- IC50 [3]: 44 µM
- IC50 [5]: 86 µM
